ChEMBL document CHEMBL2034924, “Optimization of a Potent, Orally Active S1P1 Agonist Containing a Quinolinone Core” (ACS Med Chem Lett, 2012)
In brackets after ≈: the same amount, converted by molar mass. Blank lines part the entries; values can stand above or below the compound they belong to.

How the values were obtained:
[1] = AUC (0 to 24 hrs) in rat at 3 mg/kg, po; format: ADME, organism-based; parameters: time < 24 hr, dose 3 mg/kg, route oral; details: plasma
Rattus norvegicus [2] = experiment: AUC (0 to 24 hrs) in rat at 100 mg/kg, po; format: ADME, organism-based, Plasma; parameters: time < 24 hr, dose 100 mg/kg, route oral; details: in vivo
[3] = Volume of distribution at steady state in nonhuman primates at 4 mg/kg, iv; format: ADME, organism-based; parameters: dose 4 mg/kg, route intravenous; details: in vivo, read-out: Vdss
In short: (§1)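 Pharmacokinetics in male nonhuman primates. IV vehicle was 40% hydroxypropyl β-cyclodextrin/60% water with MSA, pH 3. Oral vehicle was 1% HPMC/1% pluronic F68/20% HPBCD/78% water with MSA, pH 2.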

[4] = Clearance in Sprague-Dawley rat at 1 mg/kg, iv and 2 mg/kg, po; format: ADME, organism-based; details: in vivo
In short: (§2)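 Male Sprague-Dawley rats. IV doses were given in DMSO. Oral doses were given in 20% Captisol/1% Tween 80, pH 2, with MSA. Plasma was collected up to 48 h after dosing.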

[5] = molecular target: T1, Sphingosine 1-phosphate receptor 1 (Homo sapiens, UniProt P21453); experiment: Agonist activity at human S1P1 receptor expressed in human U2OS cells co-expressing eGFP assessed as receptor internalization after 1 hr relative to 1-(4-(6-benzylbenzofuran-2-yl)-3-fluorobenzyl)azetidine-3-carboxylic acid; format: functional, cell-based
[6] = molecular target: T2, Sphingosine 1-phosphate receptor 3 (Homo sapiens, UniProt Q99500); experiment: Agonist activity at human S1P3 receptor expressed in CHO cells coexpressing Gq/i5 G-protein assessed as Ca2+ mobilization at 25 uM after 60 to 90 mins by FLIPR assay; format: functional, cell-based
[7] = AUC (0 to infinity) in C57BL/6 mouse at 3 mg/kg, po; format: ADME, organism-based; parameters: time infinity, dose 3 mg/kg, route oral; details: plasma
In short: (§3)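 Female C57BL/6 mice. IV dosing used 40% hydroxypropyl β-cyclodextrin/60% water. Oral dosing used 1% HPMC/1% pluronic F68/20% HPBCD/78% water with MSA, pH 2.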

[8] = Oral bioavailability in nonhuman primates at 10 mg/kg; format: ADME, organism-based; details: in vivo; in short: as §1
[9] = molecular target: T1, Sphingosine 1-phosphate receptor 1; experiment: Agonist activity at human S1P1 receptor expressed in human U2OS cells co-expressing eGFP assessed as receptor internalization after 1 hr; format: functional, cell-based
In short: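 U2OS cells expressing an hS1P1-GFP fusion protein; the read-out was receptor internalization. EC50 is the molar concentration giving a half-maximal response.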

Rattus norvegicus [10] = experiment: Lymphopenic activity in Lewis rat assessed as reduction in peripheral blood lymphocyte counts at 3 mg/kg, po measured 24 hrs post dosing relative to control; format: functional; parameters: scale not given: the % may be the effect or the level left
In short: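 Female Lewis rats (N = 3/group) received a single oral dose in 20% captisol/1% HPMC/1% pluronic F68, pH 2, with MSA. Blood lymphocyte counts and plasma concentration were measured at 24 h, reported as mean ± SE. Comparison was versus vehicle by ANOVA/Dunnett, P < 0.05.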

[11] = Plasma protein binding in rat; format: ADME, cell-free; details: read-out: PPB (converted)
[12] = Half life in Sprague-Dawley rat at 1 to 2 mg/kg, iv and po; format: ADME, organism-based; parameters: dose 1-2 mg/kg, route oral; details: in vivo; in short: as §2
[13] = molecular target: T2, Sphingosine 1-phosphate receptor 3; experiment: Agonist activity at human S1P3 receptor expressed in CHO cells coexpressing Gq/i5 G-protein assessed as Ca2+ mobilization after 60 to 90 mins by FLIPR assay; format: functional, cell-based
In short: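 Ca2+ mobilization in CHO-K1 cells transfected with hS1P3/Gq/i5. EC50 is the molar concentration giving a half-maximal response.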

[14] = Volume of distribution at steady state in Sprague-Dawley rat at 1 mg/kg, iv; format: ADME, organism-based; parameters: dose 1 mg/kg, route intravenous; details: in vivo, read-out: Vdss; in short: as §2
[15] = Oral bioavailability in Sprague-Dawley rat at 2 mg/kg; format: ADME, organism-based; details: in vivo; in short: as §2
[16] = Mean residence time in C57BL/6 mouse at 1 mg/kg, iv; format: ADME, organism-based; parameters: dose 1 mg/kg, route intravenous; details: in vivo; in short: as §3
[17] = Oral bioavailability in C57BL/6 mouse at 3 mg/kg; format: ADME, organism-based; details: in vivo; in short: as §3
[18] = Intrinsic clearance in rat liver microsomes at 1 uM after 30 mins; format: ADME, Microsome; details: read-out: CLH
[19] = AUC (0 to infinity) in Sprague-Dawley rat at 2 mg/kg, po; format: ADME, organism-based; parameters: time infinity, dose 2 mg/kg, route oral; details: plasma; in short: as §2
[20] = Apparent permeability of the compound across pig LLC-PK1 cells; format: ADME, cell-based, Sus scrofa
In short: (§4)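 Parental porcine proximal tubule LLC-PK1 cell line. Apparent permeability was measured, and the efflux ratio was derived from it.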

[21] = Clearance in nonhuman primates at 4 mg/kg, iv and 10 mg/kg, po; format: ADME, organism-based; details: in vivo; in short: as §1
[22] = Volume of distribution at steady state in C57BL/6 mouse at 1 mg/kg, iv; format: ADME, organism-based; parameters: dose 1 mg/kg, route intravenous; details: in vivo, read-out: Vdss; in short: as §3
Rattus norvegicus [23] = experiment: Lymphopenic activity in Lewis rat assessed as reduction in peripheral blood lymphocyte counts at 1 mg/kg, po measured 24 hrs post dosing relative to control; format: functional; parameters: scale not given: the % may be the effect or the level left
In short: (§5)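 Female Lewis rats (N = 5/group) received a single oral dose of 1 mg/kg in 20% captisol, 1% HPMC, 1% pluronic F68, pH 2.1 with MSA. Peripheral lymphocyte count is given as percent-of-control reduction versus vehicle at 24 h. Total plasma drug concentration was measured at 24 h. Statistics used ANOVA/Dunnett versus vehicle.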

[24] = Mean residence time in Sprague-Dawley rat at 1 mg/kg, iv; format: ADME, organism-based; parameters: dose 1 mg/kg, route intravenous; details: in vivo; in short: as §2
[25] = AUC (0 to infinity) in Sprague-Dawley rat at 100 mg/kg, po; format: ADME, organism-based; parameters: time infinity, dose 100 mg/kg, route oral; details: plasma; in short: as §2
[26] = Solubility of the compound in simulated intestinal fluid at pH 6.8 after 2 to 3 days by HPLC analysis; format: physicochemical
[27] = Mean residence time in nonhuman primates at 4 mg/kg, iv; format: ADME, organism-based; parameters: dose 4 mg/kg, route intravenous; details: in vivo; in short: as §1
[28] = AUC (0 to infinity) in nonhuman primates at 10 mg/kg, po; format: ADME, organism-based; parameters: dose 10 mg/kg, route oral, time infinity; details: plasma; in short: as §1
[29] = Efflux ratio of permeability in pig LLC-PK1 cells; format: ADME, cell-based, Sus scrofa; in short: as §4
[30] = Oral bioavailability in Sprague-Dawley rat at 100 mg/kg; format: ADME, organism-based; details: in vivo; in short: as §2
[31] = Half life in Sprague-Dawley rat at 100 mg/kg, po; format: ADME, organism-based; parameters: dose 100 mg/kg, route oral; details: in vivo; in short: as §2
[32] = (§6) Plasma concentration in Lewis rat at 1 mg/kg, po measured 24 hrs post dosing; format: ADME, organism-based; parameters: dose 1 mg/kg, route oral; details: Lewis, plasma; in short: as §5
[33] = Clearance in C57BL/6 mouse at 1 mg/kg, iv and 3 mg/kg, po; format: ADME, organism-based; details: in vivo; in short: as §3
Plasma = experiment: as §6; format: ADME, organism-based; parameters: dose 1 mg/kg, route oral; details: in vivo, 24 h, BLD = below limit of detection; in short: as §5
[34] = molecular target: T2, Sphingosine 1-phosphate receptor 3; experiment: Agonist activity at human S1P3 receptor expressed in CHO cells coexpressing Gq/i5 G-protein assessed as Ca2+ mobilization after 60 to 90 mins by FLIPR assay relative to 0.2 uM S1P

T1 sequence (P21453 whole entry): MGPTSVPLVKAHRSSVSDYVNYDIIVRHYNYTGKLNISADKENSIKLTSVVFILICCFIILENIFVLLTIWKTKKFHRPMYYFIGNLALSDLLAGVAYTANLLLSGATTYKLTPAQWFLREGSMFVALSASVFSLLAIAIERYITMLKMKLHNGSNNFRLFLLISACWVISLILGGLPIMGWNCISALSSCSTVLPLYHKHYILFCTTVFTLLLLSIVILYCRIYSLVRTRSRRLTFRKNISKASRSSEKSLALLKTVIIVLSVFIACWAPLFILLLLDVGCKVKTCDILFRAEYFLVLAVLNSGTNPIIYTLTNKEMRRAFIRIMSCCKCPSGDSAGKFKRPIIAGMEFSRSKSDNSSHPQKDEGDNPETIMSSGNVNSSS
T2 sequence (Q99500 whole entry): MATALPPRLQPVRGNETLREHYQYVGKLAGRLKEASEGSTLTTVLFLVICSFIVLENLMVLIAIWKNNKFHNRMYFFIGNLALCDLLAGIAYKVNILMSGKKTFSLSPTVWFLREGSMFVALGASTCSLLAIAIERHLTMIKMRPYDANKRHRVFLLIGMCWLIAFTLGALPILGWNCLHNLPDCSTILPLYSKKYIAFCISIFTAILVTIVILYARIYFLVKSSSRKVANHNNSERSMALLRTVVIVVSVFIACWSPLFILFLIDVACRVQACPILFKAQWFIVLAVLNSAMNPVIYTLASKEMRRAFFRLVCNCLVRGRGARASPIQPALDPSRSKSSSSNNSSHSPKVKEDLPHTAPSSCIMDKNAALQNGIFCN

Efficacy [5]: 108%
Activity [6]: < 10%
EC50 [9]: 25 nM
EC50 [13]: > 25000 nM
Compound: Cn1cc(C(=O)Nc2ccc(-c3ccccc3)c(C(F)(F)F)c2)c(=O)c2ccc(CN3CC(C(=O)O)C3)cc21

Efficacy [5]: 98%
Activity [6]: < 10%
EC50 [9]: 21 nM
fraction unbound [11]: 0.02
EC50 [13]: > 25000 nM
microsomal CLint at 1 µM [18]: < 14 µL/min/mg
Papp [20]: 3 ×10⁻⁶ cm/s
solubility [26]: 48 µg/mL (≈ 103 µM)
efflux ratio [29]: 6.7
Cp (Plasma): BLD
Compound: Cn1cc(C(=O)Nc2ccc(-c3ccccc3)c(C(F)(F)F)c2)c(=O)c2ccc(C(=O)O)cc21
Activity (Rattus norvegicus [23]): 4%

Efficacy [5]: 81%
Activity [6]: < 10%
EC50 [9]: 150 nM
EC50 [13]: > 25000 nM
Compound: Cn1cc(C(=O)Nc2ccc(-c3ccccc3)c(C(F)(F)F)c2)c(=O)c2ccc(NCCC(=O)O)cc21

More lines, now with the values behind:

Compound: COc1ccncc1C(=O)NC(=O)Nc1ccc(-c2ccccc2)c(C(F)(F)F)c1
AUC(0-t) at 24 h [1]: 12 µM·h
AUC (Rattus norvegicus [2]): 73 µM·h

Compound: Cn1cc(C(=O)Nc2ccc(-c3ccccc3)c(C(F)(F)F)c2)c(=O)c2cnc(CO)cc21
Vd [3]: 4.3 L/kg
clearance [4]: 5.17 mL/min/kg
Efficacy [5]: 106%
Activity [6]: < 10%
AUC(0-inf) [7]: 16 µM·h
bioavailability [8]: 67%
EC50 [9]: 18 nM
Activity (Rattus norvegicus [10]): 88%
fraction unbound [11]: 0.083
half-life [12]: 13 h
EC50 [13]: > 25000 nM
Vd [14]: 5.8 L/kg
bioavailability [15]: 132%
MRT [16]: 20 h
bioavailability [17]: 75%
microsomal CLint at 1 µM [18]: < 14 µL/min/mg
AUC(0-inf) [19]: 19 µM·h
Papp [20]: 2.5 ×10⁻⁶ cm/s
clearance [21]: 1.83 mL/min/kg
Vd [22]: 6 L/kg
Activity (Rattus norvegicus [23]): -60%
MRT [24]: 19 h
AUC(0-inf) [25]: 1630 µM·h
solubility [26]: > 200 µg/mL
MRT [27]: 40 h
AUC(0-inf) [28]: 141 µM·h
efflux ratio [29]: 1
bioavailability [30]: > 93%
half-life [31]: 57 h
concentration at 24 h [32]: 84 ng/mL
clearance [33]: 5.17 mL/min/kg

Compound: Cn1cc(C(=O)Nc2ccc(-c3ccccc3)c(C(F)(F)F)c2)c(=O)c2cccc(CO)c21
Efficacy [5]: 104%
Activity [6]: < 10%
EC50 [9]: 39 nM
EC50 [13]: > 25000 nM

Compound: Cn1cc(C(=O)Nc2ccc(-c3ccccc3)c(C(F)(F)F)c2)c(=O)c2cnc(CCC(=O)O)cc21
Efficacy [5]: 88%
EC50 [9]: 38 nM
EC50 [13]: 1300 nM
Efficacy [34]: 49%

Compound: Cn1cc(C(=O)Nc2ccc(-c3ccccc3)c(C(F)(F)F)c2)c(=O)c2cccc(CN)c21
Efficacy [5]: 118%
EC50 [9]: 81 nM
EC50 [13]: 5600 nM
Efficacy [34]: 48%

Compound: Cn1cc(C(=O)Nc2ccc(-c3ccccc3)c(C(F)(F)F)c2)c(=O)c2cnccc21
Activity [6]: < 10%
fraction unbound [11]: 0.083
EC50 [13]: > 25000 nM
microsomal CLint at 1 µM [18]: < 14 µL/min/mg
Activity (Rattus norvegicus [23]): -64%
solubility [26]: 5 µg/mL (≈ 11.8 µM)
